Laboratory results reported in PubChem BioAssay.
Inconclusive results are not listed. The source made the active and inactive calls.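 How the source made its calls, unless noted: active means viability increase at or above a cutoff of the median across tested compounds plus 3 SD (cut at about 8.5% in these data, passing the limit was not always enough); inconclusive means some gains above the cutoff, reason not given; inactive means the rest.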

How the values were obtained:
[1] = OD615 S. cerevisiae growth inhibition, permissive medium, pilot counter-assay, permissive growth control for S. cerevisiae lifespan shortening project (AID 705;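 active means growth inhibition above 25% in both replicates, a cutoff set 3 SD above the mean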); settings: OD615, 24 h, at 10 µM, hits give high values
Summary of the method: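 Material: engineered DeaD yeast; compound dosing: one dose 10 µM, DMSO 0.25% final; measure: yeast growth inhibition indicated by reduced 24 h OD615; detection: OD615 turbidity read; incubation: cells pre-grown 4 h, then 24 h compound exposure, 30 °C humidified; medium: permissive synthetic complete medium with raffinose and galactose carbon sources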

[2] = Restrictive medium S. cerevisiae growth inhibition, OD615, pilot screen of yeast lifespan reduction project, restrictive growth control (AID 706;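 active means growth inhibition above a set limit, 3 SD over mean compound inhibition, in both replicates, cut at about 43% in these data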;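 further: modified DeaD lifespan yeast strain shifted to restrictive glucose medium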); settings: OD615, 48 h, at 10 µM, hits give high values
Summary of the method: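 material = engineered S. cerevisiae DeaD strain | medium = glucose-based CSMM-D restrictive medium | times = 4 h pre-incubation, 48 h exposure at 30 °C | technique = OD615 absorbance reading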

[3] = viability gain of MRP-1-high H69AR cells under doxorubicin, pilot screen, MRP-1 activator project, CellTiter-Glo, duplicate (AID 807); settings: H69AR viability with doxorubicin, CellTiter-Glo luminescence; at 10 µM; hits give high values;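 further: compound pretreatment 18-22 h then 72 h combined with doxorubicin; 0% = doxorubicin alone and 100% = vehicle without doxorubicin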
[4] = growth suppression of beta-catenin knockout HCT116, pilot screen, human colon tumor cells (AID 823;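 active means cell viability at or below a set limit in both duplicate runs, the limit being the all-compound median minus 4 SD, cut at about 23% in these data, passing the limit was not always enough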;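 further: 0% = wells killed by 20 µM Hyamine and 100% = untreated DMSO cell wells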); settings: CellTiter-Glo, 60 h, at 10 µM, hits give low values
[5] = growth suppression of PTEN-deleted HCT116, pilot screen, cell-based, HCT116 clonal line, CellTiter-Glo (AID 824;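 active means viability at or below 27.92% in each of two runs, the all-compound median minus 4 SD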;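 further: 0% = 20 µM Hyamine control and 100% = vehicle cell control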); settings: 60 h, at 10 µM, hits give low values
[6] = inhibitors of the yeast RAM network, pilot screen, dse1pr::URA3 reporter, 5-FOA selection (AID 869;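 active means inhibition over a set limit, the all-compound mean plus 3 SD, in both replicate runs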;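 further: 0% = DMSO wells with no growth and 100% = 10 µM 1-NA-PP1 with full growth; RAM network block rescues cells from 5-FOA so hits raise OD615 growth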); settings: S. cerevisiae dse1pr::URA3 5-FOA growth, OD615, 2 d; at 10 µM; hits give high values; strain carries analog-sensitive mutant Cbk1 kinase
[7] = RAM signaling pathway blockade in yeast – S. cerevisiae, Pdr1DBD-CYC8 efflux-inhibited sensitized strain, primary screen (AID 1298;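 active means RAM network inhibition above 8.4% in each of two replicates, 3 SD over the compound average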;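 further: 0% = DMSO untreated cells without growth and 100% = 10 µM 1-NA-PP1 full growth; higher means more yeast growth rescued from 5-FOA killing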); settings: S. cerevisiae cbk1-as DSE1-URA3 strain, 5-FOA growth OD615, 2 d; at 50 µM; hits give high values

CCCCn1c(CN2CCN(C(=O)c3ccco3)CC2)nc2c1c(=O)n(C)c(=O)n2C
inactive: growth inhibition [1] -3.45% | growth inhibition [2] -7.47% | viability increase [3] -4.33% | viability [4] 101% | viability [5] 98% | inhibition [6] 0.905% | RAM network inhibition [7] 2.15%

CCCC(=O)c1ccc(N2CCOCC2)c(F)c1
inactive: growth inhibition [1] -7.96% | growth inhibition [2] -9.48% | viability increase [3] 5.59% | viability [4] 98.7% | viability [5] 98.2% | inhibition [6] -0.25% | RAM network inhibition [7] 0.58%

CCCOc1ccccc1C1NC(=O)NC(C)=C1C(=O)OCCOC(C)C (stereo not drawn)
inactive: growth inhibition [1] -12.9% | growth inhibition [2] -13.2% | viability increase [3] -2.17% | viability [4] 89.5% | viability [5] 91.4% | inhibition [6] 0.325% | RAM network inhibition [7] 5.61%

CCOc1ccccc1C(=O)Nc1nnc(C(C)C)s1
inactive: growth inhibition [1] 3% | growth inhibition [2] -2.61% | viability increase [3] -4.41% | viability [4] 98.1% | viability [5] 91.5% | inhibition [6] 0.55% | RAM network inhibition [7] 2.24%

Cc1ccsc1-c1nc(CSCC(=O)N2CCN(c3ccccc3)CC2)c(C)o1
inactive: growth inhibition [1] -4.56% | growth inhibition [2] 26.6% | viability increase [3] -3.18% | viability [4] 61.6% | viability [5] 65.6% | inhibition [6] 0.75% | RAM network inhibition [7] 7.89%

Cc1ccc2c(c1)N(CCCC(=O)NCCCN1CCCC1=O)C(=O)CO2
inactive: growth inhibition [1] -11.1% | growth inhibition [2] -13.3% | viability increase [3] -2.09% | viability [4] 98.2% | viability [5] 94% | inhibition [6] 1.64% | RAM network inhibition [7] 1.27%

CN1CCN(C(=O)c2ccc3c(c2)N(Cc2ccc(Cl)cc2)C(=O)c2ccccc2S3=O)CC1 (stereo not drawn)
inactive: growth inhibition [1] -0.89% | growth inhibition [2] -13.2% | viability increase [3] -4.61% | viability [4] 80.3% | viability [5] 83% | inhibition [6] 0.215% | RAM network inhibition [7] 1.3%

COC(=O)C1=C(C)N=c2s/c(=C3\C(=O)Nc4ccccc43)c(=O)n2C1c1ccccc1 (stereo not drawn)
inactive: growth inhibition [1] -2% | growth inhibition [2] -1.65% | viability increase [3] -4.83% | viability [4] 92.3% | viability [5] 91.6% | inhibition [6] 1.77% | RAM network inhibition [7] 3.17%

CCCOc1ccc(C(=O)NCc2ccco2)cc1
inactive: growth inhibition [1] -13.1% | growth inhibition [2] -4.49% | viability increase [3] -1.42% | viability [4] 98% | viability [5] 93.5% | inhibition [6] 0.43% | RAM network inhibition [7] 2.65%

CC12C(=O)N(c3cccc4cccnc34)C(=O)C1C1C=CC2C1 (stereo not drawn)
inactive: growth inhibition [1] -7.71% | growth inhibition [2] 2.71% | viability increase [3] -1.54% | viability [4] 103% | viability [5] 102% | inhibition [6] 0.395% | RAM network inhibition [7] 1.05%

CCCc1cc(=O)oc2cc(OCC(=O)N(C)C)c(Cl)cc12
inactive: growth inhibition [1] -3.68% | growth inhibition [2] 6.56% | viability increase [3] -0.5% | viability [4] 99.6% | viability [5] 93.9% | inhibition [6] 1.73% | RAM network inhibition [7] -1.29%

CC(C)(C)c1ccc(OCC(O)CS(=O)(=O)c2ccccn2)cc1 (stereo not drawn)
inactive: growth inhibition [1] -20.8% | growth inhibition [2] -19.1% | viability increase [3] -0.66% | viability [4] 97.8% | viability [5] 94.5% | inhibition [6] -0.5% | RAM network inhibition [7] 4.16%

Cn1c(NC(=O)c2ccc3c(c2)OCO3)cc(=O)n(C)c1=O
inactive: growth inhibition [1] -5.14% | growth inhibition [2] -2.67% | viability increase [3] 0.04% | viability [4] 98.5% | viability [5] 92.3% | inhibition [6] 1.05% | RAM network inhibition [7] -2.06%

O=C1c2ccccc2C(Nc2ccc3c(c2)OCCO3)N1Cc1ccccc1 (stereo not drawn)
inactive: growth inhibition [1] -4.61% | growth inhibition [2] 8.43% | viability increase [3] -1.12% | viability [4] 88.7% | viability [5] 80.9% | inhibition [6] 0.61% | RAM network inhibition [7] 2.3%

O=C(O)C1CCCN1S(=O)(=O)c1ccc(Cl)c(Cl)c1 (stereo not drawn)
inactive: growth inhibition [1] -5.33% | growth inhibition [2] -3.77% | viability increase [3] -1.74% | viability [4] 98.6% | viability [5] 106% | inhibition [6] -0.11% | RAM network inhibition [7] 1.89%

C=CCNC(=O)c1c(Cl)cccc1Cl
inactive: growth inhibition [1] -12.2% | growth inhibition [2] 3.24% | viability increase [3] -1.31% | viability [4] 90.5% | viability [5] 97.3% | inhibition [6] 0.94% | RAM network inhibition [7] 3.89%

CC(=O)c1cccc(NC(=O)c2c(F)c(F)c(F)c(F)c2F)c1
inactive: growth inhibition [1] -4.19% | growth inhibition [2] 6.79% | viability increase [3] -7.13% | viability [4] 95% | viability [5] 88.4% | inhibition [6] 1.01% | RAM network inhibition [7] -0.87%

CC1CCc2nn(CC(=O)NCCCN3CCCC3=O)cc2C1 (stereo not drawn)
inactive: growth inhibition [1] -17.8% | growth inhibition [2] -22.7% | viability increase [3] -1.1% | viability [4] 103% | viability [5] 93.7% | inhibition [6] 1.29% | RAM network inhibition [7] 4.13%

COc1ccc(Cl)cc1N1C(=O)C2CCCN2C1c1ccccc1F (stereo not drawn)
inactive: growth inhibition [1] 2.31% | growth inhibition [2] -4.76% | viability increase [3] -3.84% | viability [4] 93% | viability [5] 95.1% | inhibition [6] 1.41% | RAM network inhibition [7] 1.3%

Cc1ccc(C(C)C)c(OCc2nc(-c3nonc3N)no2)c1
inactive: growth inhibition [1] -13% | growth inhibition [2] -14.4% | viability [4] 88.3% | viability [5] 81.2% | inhibition [6] 1.71% | RAM network inhibition [7] 3.09%
active: viability increase [3] 8.48%

O=C(O)C1C2C=CC(C2)C1C(=O)NCc1ccc2c(c1)OCO2 (stereo not drawn)
inactive: growth inhibition [1] -3.23% | growth inhibition [2] -1.14% | viability increase [3] -1.9% | viability [4] 94.6% | viability [5] 90.6% | inhibition [6] 2.08% | RAM network inhibition [7] 2.65%

CCC(O)CNc1nc(SC)nc2sc3c(c12)CCN(C)C3 (stereo not drawn)
inactive: growth inhibition [1] -7.7% | growth inhibition [2] -14.2% | viability increase [3] -3.74% | viability [4] 99.2% | viability [5] 91.2% | inhibition [6] 2.08% | RAM network inhibition [7] 0.46%

COC(=O)c1ccc(Cl)c(NC(=O)NC2CCCCC2)c1
inactive: growth inhibition [1] -15.1% | growth inhibition [2] -5.54% | viability increase [3] -1.61% | viability [4] 96.3% | viability [5] 93% | inhibition [6] 2.23% | RAM network inhibition [7] 6.1%

Cc1onc(-c2ccccc2)c1C(=O)Nc1ccc2c(c1)OCCO2
inactive: growth inhibition [1] -5.44% | growth inhibition [2] -6.46% | viability increase [3] -0.35% | viability [4] 96.6% | viability [5] 94.9% | inhibition [6] 2.96% | RAM network inhibition [7] 2.34%
